The source of these data is ChEMBL document CHEMBL4145684 (J Med Chem, 2018).

Data set [1] relates to MCF7. As to the kind of experiment: Antitumor activity against human MCF7 cells xenografted in nu/nu mouse model of tamoxifen-sensitive breast cancer xenograft implanted with 17beta-estradiol time release pellets assessed as reduction tumor volume at 60 mg/kg, po qd for 4 weeks. Format: functional, organism-based. Background: Xenograft models place foreign cells or tissue in a host animal.

Data set [2] relates to Rattus norvegicus. As to the kind of experiment: Reduction in uterine wet weight in ethynyl estradiol-stimulated CD-IGS rat at 60 mg/kg, po dosed daily for 3 days by gavage followed 15 mins later by 0.1 mg/kg, po ethynyl estradiol and measured 24 hrs after last dose by immature rat uterine wet weight assay. The format is functional. Put shortly: (§1)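 Female immature CD-IGS rats, 21 days old on arrival; oral gavage of vehicle or compound daily for 3 days, ethynyl estradiol 0.1 mg/kg orally 15 min after each dose. Day 4, 24 h post-dose, plasma taken, then uterus removed and weighed. Reduction = 100 x (VehicleEE – Cpd)/(VehicleEE – Vehicle).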

In data set [3] the test system is MCF7. Kind of data set: Antitumor activity against human MCF7 cells xenografted in nu/nu mouse model of tamoxifen-resistant breast cancer xenograft implanted with 17beta-estradiol time release pellets assessed as reduction tumor volume at 120 mg/kg, po qd for 4 weeks. Format: functional, organism-based. In short, it runs like this: (§2)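 Female nu/nu mice with 0.72 mg 60-day 17β-estradiol pellets bearing MCF-7 tumors, pretreated with oral tamoxifen citrate; at ~150-250 mm3 (mean 200 mm3) randomized, tamoxifen stopped, then dosed daily for 4 weeks; tumor volume (length x width2/2) and body weight twice weekly.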

The subject of data set [4] is Rattus norvegicus. Kind of data set: In-vivo agonist activity at ERalpha in CD-IGS rat assessed as increase in uterine wet weight at 60 mg/kg, po dosed daily for 3 days by gavage and measured 24 hrs after last dose by immature rat uterine wet weight assay. Format: functional, organism-based. Put shortly: (§3)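 Immature CD-IGS rats given compound orally for 3 days without ethynyl estradiol (agonist mode); on day 4, 24 h after dosing, uterus removed and weighed; wet weight normalized to total body weight.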

In data set [5] the test system is MCF7. Kind of data set: Antiproliferative activity against human MCF7 cells assessed as reduction in cell proliferation in RPMI containing 10% FBS incubated for 5 days by Cell-titer-Glo assay. Format: functional, cell-based. Particulars: MCF7, 120 h. In short, it runs like this: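 MCF-7 cells, 640/well in RPMI with 10% FBS and 20 mM HEPES, adhered overnight; 10-point 1:5 dilution series (10–0.000005 µM final) for 5 days. CellTiter-Glo luminescence, cell-free medium background subtracted, percent viability vs untreated cells; n ≥ 3.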

The target of data set [6] is T1, Estrogen receptor (Homo sapiens, UniProt P03372).
T1 sequence (P03372 whole entry): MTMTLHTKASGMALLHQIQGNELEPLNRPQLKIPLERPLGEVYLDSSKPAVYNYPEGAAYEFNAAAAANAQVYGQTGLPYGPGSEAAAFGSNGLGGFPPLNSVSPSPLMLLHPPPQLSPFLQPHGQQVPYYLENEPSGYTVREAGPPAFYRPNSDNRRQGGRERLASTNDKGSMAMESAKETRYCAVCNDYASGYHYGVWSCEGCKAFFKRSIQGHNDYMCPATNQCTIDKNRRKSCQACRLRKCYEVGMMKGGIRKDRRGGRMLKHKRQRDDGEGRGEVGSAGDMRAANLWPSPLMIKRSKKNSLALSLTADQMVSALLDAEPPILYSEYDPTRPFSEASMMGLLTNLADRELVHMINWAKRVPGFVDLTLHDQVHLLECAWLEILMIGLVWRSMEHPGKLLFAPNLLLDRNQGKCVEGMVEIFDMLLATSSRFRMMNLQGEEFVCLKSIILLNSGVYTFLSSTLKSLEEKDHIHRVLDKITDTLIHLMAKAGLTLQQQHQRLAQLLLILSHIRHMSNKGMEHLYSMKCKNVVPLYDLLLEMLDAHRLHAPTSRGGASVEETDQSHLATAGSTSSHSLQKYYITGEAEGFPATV
Kind of data set: Induction of ERalpha degradation in human MCF7 cells in phenol red free RPMI medium containing 5% charcoal dextran-treated FBS incubated for 4 hrs by SP1 and anti-ER rabbit monocolnal antibody based in-cell Western assay.

Data set [7] can be described thus: Half life in mouse at 3 mg/kg, iv. Format: ADME, organism-based. Particulars: in vivo. Put shortly: (§4)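 Mouse or rat PK: single intravenous dose 3 mg/kg or oral dose 10 mg/kg, vehicle PEG400/PVP/Tween 80/0.5% CMC in water (9:0.5:0.5:90).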
Data set [8] can be described thus: Oral bioavailability in mouse at 10 mg/kg. Format: ADME, organism-based. Particulars: in vivo. Put shortly:
as §4

Data set [9] deals with MCF7. Kind of data set: Antitumor activity against human MCF7 cells xenografted in nu/nu mouse model of tamoxifen-resistant breast cancer xenograft implanted with 17beta-estradiol time release pellets assessed as reduction tumor volume at 60 mg/kg, po qd for 4 weeks. Format: functional, organism-based. In short, it runs like this:
as §2

The nature of data set [10]: Half life in rat at 3 mg/kg, iv. Format: ADME, organism-based. Particulars: in vivo. Put shortly: as §4
Data set [11] has as its system MCF7. As to the kind of experiment: Antitumor activity against human MCF7 cells xenografted in nu/nu mouse model of tamoxifen-sensitive breast cancer xenograft implanted with 17beta-estradiol time release pellets assessed as reduction tumor volume at 6 mg/kg, po qd for 4 weeks. Format: functional, organism-based.
Data set [12] can be described thus: AUC in human MCF7 cells xenografted nu/nu mouse implanted with 17beta-estradiol time release pellets dosed orally once daily for 4 weeks. The format is ADME, organism-based. Particulars: in vivo, po.
The nature of data set [13]: Oral bioavailability in rat at 10 mg/kg. The format is ADME, organism-based. Particulars: in vivo. In short, it runs like this: as §4
Data set [14] relates to Rattus norvegicus. As to the kind of experiment: In-vivo inverse agonist activity at ERalpha in CD-IGS rat assessed as reduction in uterine wet weight at 10 mg/kg, po dosed daily for 3 days by gavage and measured 24 hrs after last dose by immature rat uterine wet weight assay relative to basal level. The format is functional, organism-based. In short, it runs like this:
as §3

The nature of data set [15]: Cmax in rat at 10 mg/kg, po. Format: ADME, organism-based. Also noted: dose 10 mg/kg, route oral. Particulars: in vivo. In short, it runs like this: as §4
The nature of data set [16]: AUC (0 to infinity) in rat at 10 mg/kg, po. Format: ADME, organism-based. Further details: dose 10 mg/kg, route oral, time infinity. Particulars: in vivo.
Data set [17] is described as follows: Cmax in mouse at 10 mg/kg, po. Also noted: dose 10 mg/kg, route oral. Particulars: in vivo. Format: ADME, organism-based. In short, it runs like this:
as §4

Data set [18] is described as follows: AUC in mouse at 10 mg/kg, po. Format: ADME, organism-based. Particulars: in vivo. Put shortly: as §4
For data set [19], the system named is Rattus norvegicus. Kind of data set: Reduction in uterine wet weight in ethynyl estradiol-stimulated CD-IGS rat at 10 mg/kg, po dosed daily for 3 days by gavage followed 15 mins later by 0.1 mg/kg, po ethynyl estradiol and measured 24 hrs after last dose by immature rat uterine wet weight assay. Format: functional. Put shortly:
as §1

A short description of data set [20]: Clearance in rat at 3 mg/kg, iv. The format is ADME, organism-based. Particulars: in vivo. Put shortly: as §4
Data set [21] has as its system Rattus norvegicus. As to the kind of experiment: Reduction in uterine wet weight in ethynyl estradiol-stimulated CD-IGS rat at 1 mg/kg, po dosed daily for 3 days by gavage followed 15 mins later by 0.1 mg/kg, po ethynyl estradiol and measured 24 hrs after last dose by immature rat uterine wet weight assay. Format: functional. Put shortly:
as §1

The nature of data set [22]: Volume of distribution at steady state in rat at 3 mg/kg, iv. The format is ADME, organism-based. Particulars: in vivo, read-out: Vdss. Put shortly:
as §4

A short description of data set [23]: Clearance in mouse at 3 mg/kg, iv. The format is ADME, organism-based. Particulars: in vivo. Put shortly:
as §4

The nature of data set [24]: Volume of distribution at steady state in mouse at 3 mg/kg, iv. The format is ADME, organism-based. Particulars: in vivo, read-out: Vdss. Put shortly:
as §4

The nature of data set [25]: AUC (0 to infinity) in mouse at 10 mg/kg, po. Format: ADME, organism-based. Also noted: dose 10 mg/kg, route oral, time infinity. Particulars: in vivo.
In data set [26] the target is T1, Estrogen receptor. Kind of data set: Binding affinity to ERalpha (unknown origin).
Data set [27] deals with Rattus norvegicus. Kind of data set: Reduction in uterine wet weight in ethynyl estradiol-stimulated CD-IGS rat at 200 mg/kg, po dosed daily for 3 days by gavage followed 15 mins later by 0.1 mg/kg, po ethynyl estradiol and measured 24 hrs after last dose by immature rat uterine wet weight assay. The format is functional. In short, it runs like this:
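Female immature CD-IGS rats, 21 days old on arrival. Compound or vehicle was given orally by gavage once daily for 3 days, and oral ethynyl estradiol at 0.1 mg/kg followed each dose by 15 min. On day 4, 24 h after dosing, plasma was taken for PK, then the uterus was removed and weighed. % reduction = 100 × (VehicleEE − Cpd)/(VehicleEE − Vehicle).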

The source made the active and inactive calls. The calls are words filed in the database; no cut-off is given here.

Consider `CC/C(=C(\c1ccccc1)c1ccc(OCCN(C)C)cc1)c1ccccc1` [TAMOXIFEN], for which the outcome in data set [1] and in data set [4] was Active. For the same compound, the “inhibition (INH)” value in data set [2] is reported as 78%. In addition, the outcome in [3] was inactive.
On to `CC1=C(c2cccc(O)c2)C(c2ccc(OC[C@H](C)N3CC[C@@H](C)C3)cc2)Oc2ccc(O)cc21` (some centres not stated), for which the results for the IC50 in data set [5], in [6] and in [26] were 0.2 nM, 0.2 nM and 5.1 nM, respectively. The half-life (usually the time in which the quantity being followed falls by half) in data set [7] is 3.6 h; in data set [10], 2.9 h. For the same compound, the figures for the bioavailability in [8] and in data set [13] were 13% and 18%, respectively. Further, the outcome in data set [9], in data set [11] and in data set [14] was Active. Moreover, the AUC (in general, the area under the concentration-time curve, a measure of exposure) at 672 h in data set [12] was determined as 4600 ng·h/mL. Moreover, the Cmax (in general, the highest concentration seen after dosing) came to 140 ng/mL in data set [15] and 100 ng/mL in data set [17]. Also, the figures for the AUC(0-inf) in data set [16] and in data set [25] were 930 ng·h/mL and 590 ng·h/mL, respectively. In data set [18], this compound had an AUC of 590 ng·h/mL. The “inhibition (INH)” value in [19] is 111%; in data set [21], 99%. Besides, the clearance (usually a measure of how efficiently the substance is removed, as volume per time) in data set [20] was 33 mL/min/kg; in data set [23], 38 mL/min/kg. Besides, the Vd turned out to be 8 L/kg in data set [22] and 6.2 L/kg in [24].
As for `C[C@]12CC[C@@H]3c4ccc(O)cc4C[C@@H](CCCCCCCCC[S+]([O-])CCCC(F)(F)C(F)(F)F)[C@H]3[C@@H]1CC[C@@H]2O` (some centres not stated) [FULVESTRANT], in data set [27], the “inhibition (INH)” value came out at 110%.
